# Source: ChEMBL document CHEMBL4819106, “Aminopyrazole based CDK9 PROTAC sensitizes pancreatic cancer cells to venetoclax” (Bioorg Med Chem Lett, 2021)
# The source made the active and inactive calls. The rule behind the calls is not given here.
# Tests used:
# [1] = tested on: MIA PaCa-2; test: Antiproliferative activity against human MIA PaCa-2 cells assessed as cell growth inhibition at 5 uM measured after 3 days by Prestoblue assay relative to control; type: functional; settings: MIA PaCa-2, 72 h, time 3 day, read-out: GI
# How it was run: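 MiaPaCa2 cells were exposed for 3 days to single agents (Bcl2-family inhibitors or CDK9 degrader) at equimolar concentration. Viability was read by PrestoBlue.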
# [2] = target: Protein cereblon/Cyclin-dependent kinase 9 (Homo sapiens, UniProt P50750+Q96SW2); test: Protac activity at CDK9/CRBN in human HEK293 cells assessed as degradation of CDK9 at 0.01 to 10 uM incubated for 24 hrs by Western blot analysis; type: cell-based; settings: dose 0.01-10 µM
# Chain of Protein cereblon/Cyclin-dependent kinase 9 (P50750 whole entry, looked up): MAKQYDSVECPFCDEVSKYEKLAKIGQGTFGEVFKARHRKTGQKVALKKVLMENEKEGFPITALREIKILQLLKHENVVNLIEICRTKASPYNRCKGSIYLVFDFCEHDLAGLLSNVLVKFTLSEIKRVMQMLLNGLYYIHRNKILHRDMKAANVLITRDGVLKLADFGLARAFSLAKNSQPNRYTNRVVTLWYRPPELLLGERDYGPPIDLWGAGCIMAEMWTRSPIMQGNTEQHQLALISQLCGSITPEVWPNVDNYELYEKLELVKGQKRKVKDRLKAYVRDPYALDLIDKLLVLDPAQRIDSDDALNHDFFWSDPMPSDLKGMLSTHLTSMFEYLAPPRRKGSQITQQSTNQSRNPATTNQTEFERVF
# Chain of Protein cereblon/Cyclin-dependent kinase 9 (Q96SW2 whole entry, looked up): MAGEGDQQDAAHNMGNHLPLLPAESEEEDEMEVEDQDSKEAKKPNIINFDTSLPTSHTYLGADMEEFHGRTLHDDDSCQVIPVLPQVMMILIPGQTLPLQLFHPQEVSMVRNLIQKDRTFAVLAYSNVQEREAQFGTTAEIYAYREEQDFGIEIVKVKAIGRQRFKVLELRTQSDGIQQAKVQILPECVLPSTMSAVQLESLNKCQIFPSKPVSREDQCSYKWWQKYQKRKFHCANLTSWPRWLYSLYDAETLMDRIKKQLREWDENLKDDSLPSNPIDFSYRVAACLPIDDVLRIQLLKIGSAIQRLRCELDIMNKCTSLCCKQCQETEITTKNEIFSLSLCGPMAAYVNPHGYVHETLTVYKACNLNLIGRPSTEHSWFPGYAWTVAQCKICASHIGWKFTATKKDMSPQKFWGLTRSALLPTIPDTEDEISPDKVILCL
# How it was run: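 HEK293 cells were treated with increasing concentrations (0.01–10 μM) for 24 hr. Lysates were analysed by western blot for CDK9 degradation.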
Activity [2],SMILES,inhibition of growth at 5 µM [1]
,CC1(C)CCC(c2ccc(Cl)cc2)=C(CN2CCN(c3ccc(C(=O)NS(=O)(=O)c4ccc(N[C@H](CCN5CCOCC5)CSc5ccccc5)c(S(=O)(=O)C(F)(F)F)c4)cc3)CC2)C1 [NAVITOCLAX],50%
inactive,O=C(COCCOCCOCCOc1cccc(CC(=O)Nc2cc(C3CCC3)[nH]n2)c1)NCCOCCOCCNc1cccc2c1C(=O)N(C1CCC(=O)NC1=O)C2=O (stereo not drawn),
inactive,O=C(COc1ccc(CC(=O)Nc2cc(C3CCC3)[nH]n2)cc1)NCCCCNc1cccc2c1C(=O)N(C1CCC(=O)NC1=O)C2=O (stereo not drawn),
